RAM inhibit: inhibitors of the yeast RAM network. S. cerevisiae dse1pr::URA3 reporter, 5-FOA growth OD615, 2 d; analog-sensitive cbk1-as2 kinase mutant strain. inhibition, % at 50 µM. actives 1.8% (n = 190,000);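 active = inhibition above a set limit, 3 SD over mean compound inhibition, cut at about 8.4% in these data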;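 also: 0% = DMSO-only wells with no growth and 100% = 10 µM 1-NA-PP1 full growth; inhibition rescues growth on 5-FOA so higher OD means more RAM inhibition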
p-CIP stab down: lowers stability of the mouse p/CIP coactivator protein; Q05BA5; F442A p/CIP-EGFP cells, EGFP fluorescence, 16 h; decrease of EGFP signal, % at 10 µM; actives 0.01% (n = 290,000); AID 1984;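 active = EGFP signal decrease of at least 30% at 10 µM or well 3 SD below plate mean, unless failing retest; inactive = the rest, including hits failing retest or dose response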
Target sequence (Q05BA5 1-1403): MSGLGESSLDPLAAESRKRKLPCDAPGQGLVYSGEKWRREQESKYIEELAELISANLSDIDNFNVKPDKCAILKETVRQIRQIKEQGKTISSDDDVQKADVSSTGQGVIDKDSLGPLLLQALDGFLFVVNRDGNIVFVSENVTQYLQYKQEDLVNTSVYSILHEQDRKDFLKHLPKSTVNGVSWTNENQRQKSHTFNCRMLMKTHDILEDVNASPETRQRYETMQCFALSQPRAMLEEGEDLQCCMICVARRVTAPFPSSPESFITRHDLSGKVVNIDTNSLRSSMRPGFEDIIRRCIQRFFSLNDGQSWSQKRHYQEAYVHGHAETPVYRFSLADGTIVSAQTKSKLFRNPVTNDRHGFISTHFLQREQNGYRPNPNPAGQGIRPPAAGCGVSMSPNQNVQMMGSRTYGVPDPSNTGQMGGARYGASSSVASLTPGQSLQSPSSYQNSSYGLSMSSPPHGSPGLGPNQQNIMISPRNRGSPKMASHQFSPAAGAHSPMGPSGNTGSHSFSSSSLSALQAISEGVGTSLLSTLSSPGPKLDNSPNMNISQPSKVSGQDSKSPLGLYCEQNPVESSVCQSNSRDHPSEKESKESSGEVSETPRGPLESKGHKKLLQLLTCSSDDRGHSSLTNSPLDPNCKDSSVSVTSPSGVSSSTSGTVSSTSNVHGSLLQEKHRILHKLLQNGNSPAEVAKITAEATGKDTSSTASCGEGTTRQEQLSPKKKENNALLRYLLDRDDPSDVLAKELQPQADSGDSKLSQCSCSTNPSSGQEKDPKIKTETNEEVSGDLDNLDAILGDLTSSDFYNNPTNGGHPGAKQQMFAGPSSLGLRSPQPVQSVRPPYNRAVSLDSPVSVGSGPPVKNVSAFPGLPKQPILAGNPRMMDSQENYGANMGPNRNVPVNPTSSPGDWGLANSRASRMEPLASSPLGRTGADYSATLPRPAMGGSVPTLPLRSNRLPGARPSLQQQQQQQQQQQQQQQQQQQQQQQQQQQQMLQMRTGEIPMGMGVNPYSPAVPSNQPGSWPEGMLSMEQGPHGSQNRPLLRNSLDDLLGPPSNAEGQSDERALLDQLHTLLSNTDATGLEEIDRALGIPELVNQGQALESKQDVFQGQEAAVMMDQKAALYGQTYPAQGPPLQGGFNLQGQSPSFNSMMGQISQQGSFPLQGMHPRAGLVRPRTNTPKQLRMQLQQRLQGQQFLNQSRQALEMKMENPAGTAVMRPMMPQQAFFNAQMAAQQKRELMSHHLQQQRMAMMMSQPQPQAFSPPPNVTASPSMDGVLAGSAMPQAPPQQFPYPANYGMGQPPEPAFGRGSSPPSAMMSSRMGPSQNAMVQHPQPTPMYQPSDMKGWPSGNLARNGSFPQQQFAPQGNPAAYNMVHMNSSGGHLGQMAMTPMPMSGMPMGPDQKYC
Dynein transport: dynein cargo transport inhibition; actives 0.47% (n = 220,000); 3617.4 mouse cells, GR-EGFP nuclear translocation imaging; test concentration mostly 20 µM; stimulated with dexamethasone, 1 µM; active compounds read low; z-score, hits read low;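 active = plate z-score of nuclear minus cytoplasmic receptor signal below a set negative limit, without overly bright fluorescence or cell loss, cut at about -3.5 in these data, passing the limit was not always enough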;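 also: z-score of nuclear minus cytoplasmic ring GR-EGFP intensity difference per well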
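Buffer or medium: tet-free, stripped-serum medium; reagent: dexamethasone at 1.0 µM final, 30 min; incubation: 48 h induction, 1 h compound, 30 min dex at 37 °C; measured by: formaldehyde fixation, Hoechst nuclear stain, 10x automated fluorescence imaging; read-out: nuclear-to-cytoplasmic GR-EGFP distribution per well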
p47phox inh: inhibitors of human p47phox binding | p47phox/p22phox peptide binding, fluorescence polarization, 2 h | inhibition, % at 24.7 µM | P14598 | actives 0.53% (n = 220,000);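 active = inhibition above about 30%, limit read from the data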;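 also: 0% = p47phox with labelled peptide and 100% = labelled peptide alone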
RAM efflux-def: restores 5-FOA growth of efflux-deficient yeast. shares compounds with RAM inhibit. S. cerevisiae efflux-deficient reporter strain, 5-FOA growth OD615, 2 days. max inhibition, %. 1,200 tested, under 10 active; call rule not given here;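 also: plate controls were vehicle for no effect and reference inhibitor for full effect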
* marks the source's active call; other numbers are inactive results; · = not tested or not shown. In the library only some 1.9% were active in any assay of this set; here they are far more common.

SMILES	RAM inhibit	p-CIP stab down	Dynein transport	p47phox inh	RAM efflux-def
O=C1c2ccccc2NC(c2cccc(O)c2)N1NS(=O)(=O)c1ccccc1 (stereo not drawn)	1.1	-0.1	-0.171	-8.5	·
Cc1ccc(C(=O)NCCSCc2ccc(Cl)cc2Cl)cc1[N+](=O)[O-]	14.1*	2.2	-0.225	-31.9	1.4
O=C(Nc1ccccc1-c1nnc(SCc2ccccc2Cl)o1)c1ccccc1	11.7*	3.6	-0.4	2.2	3.3
Nc1cccc(C(=O)Nc2cccc3ncccc23)c1	·	1.3	·	·	·
O=C(CSc1nc2c(c(C(F)(F)F)n1)CCc1ccccc1-2)NCc1ccccc1	3.2	-11.4	0.0581	-8.4	·
Cc1cc(O)c(C(C[N+](=O)[O-])c2ccc(Cl)cc2)c(=O)o1 (stereo not drawn)	0.0	-15.2	-0.526	-2.6	·
O=C(NCCn1cc(SCc2ccc(F)cc2)c2ccccc21)c1c(F)cccc1F	5.0	5.2	-0.379	-4.0	·
COc1ccc(-n2c(SCC(=O)Nc3ccc(Br)cc3)nc(O)cc2=O)cc1	·	-13.7	-0.189	-81.4	·
CCOC(=O)c1cc(C)sc1NC(=O)C(c1ccccc1)c1ccccc1	16.1*	-18.2	1.77	-14.8	5.2
Cc1cccc(/C=C2\Oc3cc(OS(C)(=O)=O)ccc3C2=O)c1	12.1*	6.4	0.0864	-3.6	3.8
COc1ccc(S(=O)(=O)Nc2cccc(S(=O)(=O)N3CCCCCC3)c2)cc1	14.3*	-0.2	-1.71	-3.2	5.2
COc1ccc(N2CCN(C(=O)CN(c3cccc(Br)c3)S(C)(=O)=O)CC2)cc1	-0.3	6.2	-0.822	-6.2	·
COc1ccc(-c2nc3ccccc3c(=O)n2CCOc2cc(C)ccc2C)cc1	14.0*	-18.5	0.074	-12.1	4.9
CCOC(=O)N1CCN(c2nc(-c3cccc(OC)c3)cc(C(F)(F)F)n2)CC1	12.2*	-8.0	0.388	-1.4	2.1
N#Cc1c(-c2cccs2)nc(SCC(=O)c2cccs2)[nH]c1=O	1.9	-1.7	1.2	-88.0	·
COc1cc2nc(CCc3ccccc3)oc(=O)c2cc1OC	-0.1	-14.1	-0.282	1.1	·
COc1ccc(C(=O)Cn2cc([N+](=O)[O-])nc2C)cc1	·	11.3	·	·	·
COc1ccc(C(=O)NNC(=O)C(Cc2ccc(O)cc2)NC(=O)c2ccccc2NC(=O)c2ccc(OC)cc2)cc1 (stereo not drawn)	11.5*	-5.8	-0.638	-21.4	4.0
O=C(NCc1ccccc1F)C1CCCN1C(=O)Nc1ccc(F)cc1 (stereo not drawn)	·	-12.9	·	·	·
CC(C)c1ccc(CNc2cc(N3CCCC3)ccc2[N+](=O)[O-])cc1	18.9*	-9.9	-0.957	-5.6	4.7
CS(=O)(=O)Nc1ccc(C(=O)Nc2ccccc2Sc2ccccc2)cc1	12.2*	-8.1	-0.224	-5.1	1.5
C=CCn1c(SCC(=O)Nc2ccccc2C)nnc1-c1ccncc1	13.7*	-4.1	-0.484	-3.3	2.0
COc1ccc(C(CNC(=O)c2cc(SC)ccc2Cl)N(C)C)cc1 (stereo not drawn)	·	2.2	0.116	-11.0	·
O=C(/C=C/c1ccc(-c2ccccc2)o1)c1ccccc1	11.4*	-9.7	-0.592	12.5	7.0
COc1ccc(-c2nc3ccccc3c(=O)n2CCOc2ccc(C)cc2C)cc1	14.8*	-4.9	-1.21	3.1	6.2
SMILES	RAM inhibit	p-CIP stab down	Dynein transport	p47phox inh	RAM efflux-def
O=[N+]([O-])c1ccc(N/N=C/c2sc(N3CCOCC3)nc2-c2ccccc2)c(S(=O)(=O)Nc2ccc(Cl)cc2)c1	12.4*	-361.5	-4.99	-68.0	6.2
COc1cccc(-c2cc(C(F)(F)F)nc(N3CCN(c4ccccc4)CC3)n2)c1	16.4*	-7.9	0.411	-2.2	2.8
O=C(CN(C(=O)CCC(=O)Nc1ccccn1)c1ccc2c(c1)OCCO2)NCCc1ccccc1	15.2*	-7.6	·	5.7	1.4
COc1cc(C(=O)Nc2ccc(Nc3ccccc3)cc2)cc(OC)c1OC	·	6.9	·	·	·
CCCCCC(=O)O[C@]1(C(C)=O)CC[C@H]2[C@@H]3CCC4=CC(=O)CC[C@]4(C)[C@H]3CC[C@@]21C	11.9*	-6.1	-1.12	2.8	3.0
O=C(CSc1nc2ccccc2s1)CSc1nc2ccccc2s1	14.1*	-2.3	-0.29	-11.9	4.1
COc1ccc(C2C(C(C)=O)=C(C)N=c3s/c(=C\c4ccco4)c(=O)n32)c(OC)c1 (stereo not drawn)	3.3	-23.6	0.342	-25.0	·
Cc1ccc(C(=O)/C=C/c2ccc(-c3ccccc3[N+](=O)[O-])o2)cc1	14.6*	1.9	-0.716	-6.8	3.4
COc1ccc(N(C)C(=O)c2ccc(NC(=O)CCS(=O)(=O)c3cccs3)cc2)cc1	·	4.8	·	·	·

Assay outcomes (PubChem)
